Data set [1] in a line: Antitumor activity against human leukemia stem/progenitor cells xenografted in NOD/SCID mouse assessed as survival rate at 100 mg/kg, po qd administered every other day total of seven doses starting from 8 weeks post grafting measured on day 85. It is filed as functional. The essentials: (§1)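 NOD/SCID mice were sublethally irradiated (280cGay), then 6−10 h later given primary AML M5 patient cells via tail vein in PBS. From 8 weeks postinoculation, aqueous solution was given orally at 100 mg/kg every other day for seven doses. Survival was followed, Kaplan−Meier, n = 6 per treated group and n = 7 untreated controls. Survivors at day 85 had bone marrow analysed for human CD45⁺CD33⁺ cells.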

Data set [2] in a line: Total clearance in mouse at 150 mg/kg, po. It is filed as ADME, organism-based. More on the design: dose 150 mg/kg, route oral. As to conditions: in vivo; call rule not given here. In short, it runs like this:
(§2)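 Male Kunming mice (20 2 g), fasted 12 h before dosing with water available, given DMAMCL as an aqueous solution po (n = 5). Blood was drawn from the orbital veins at set times. Plasma DMAMCL and MCL were followed, and parameters came from noncompartmental analysis.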

Data set [3] can be described thus: Drug degradation in HEPES buffer at pH 7.4 assessed as release of MCL. It is filed as physicochemical. In short, it runs like this:
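A 20 μL aliquot of prodrug solution was added to 980 μL HEPES buffer (pH 7.4, or below 5.0) and incubated at 37 °C. Samples were withdrawn over time, and prodrug and released parent were quantified by HPLC (mean, SD, n = 4).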

Data set [4] can be described thus: Cmax in mouse at 100 mg/kg, iv. It is filed as ADME, organism-based. Also noted: dose 100 mg/kg, route intravenous. The following applies: in vivo. In short, it runs like this:
(§3)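 Male Kunming mice (20 2 g), fasted 12 h before dosing with water available, given DMAMCL as an aqueous solution iv (n = 5). Blood was drawn from the orbital veins at set times. DMAMCL and MCL in plasma were measured, and parameters were derived by a noncompartmental model.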

The test system of data set [5] is Plasma. Nature of the data set: Drug metabolism in mouse plasma assessed as release of MCL. Format: ADME, cell-free. The essentials:
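A 20 μL aliquot of prodrug solution was added to 980 μL blank mouse plasma and incubated at 37 °C. Prodrug and released parent drug concentrations were measured over time by HPLC (mean, SD, n = 4).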

A short description of data set [6]: Cytotoxicity against human leukemia cells assessed as cell viability at 10 uM after 18 hrs by annexin-V labeling-based flow cytometry.
Data set [7] concerns Mus musculus. Nature of the data set: Toxicity in BALB/c mouse assessed as pathological changes in spleen at 500 mg/kg, po administered every day for 7 days by hematoxylin-eosin staining method. The following applies: in vivo, 168 h.
In data set [8] the test system is Mus musculus. Nature of the data set: Toxicity in BALB/c mouse assessed as pathological changes in heart at 500 mg/kg, po administered every day for 7 days by hematoxylin-eosin staining method. As to conditions: in vivo, 168 h.
Data set [9] deals with Mus musculus. Nature of the data set: Toxicity in BALB/c mouse assessed as pathological changes in liver at 500 mg/kg, po administered every day for 7 days by hematoxylin-eosin staining method. The following applies: in vivo, 168 h.
Data set [10] can be described thus: Antitumor activity against human leukemia stem/progenitor cells xenografted in NOD/SCID mouse assessed as survival time at 100 mg/kg, po qd administered every other day total of seven doses starting from 8 weeks post grafting (reference value: 43 days). It is filed as functional. The essentials: as §1
The nature of data set [11]: Cytotoxicity against human HL60/A cells after 18 hrs by annexin-V labeling-based flow cytometry. It is filed as functional, cell-based.
A short description of data set [12]: Antitumor activity against mixed-lineage human leukemia cells xenografted in NOD/SCID mouse assessed as reduction of CD45+CD33+ cells in bone marrow at 100 mg/kg, po qd administered every other day total of seven doses starting from 8 weeks post grafting measured on day 35 (reference value: 9.8 %). It is filed as functional, Leukemia cell. Also noted: scale not given: the % may be the effect or the level left.

Data set [13] is described as follows: Oral bioavailability in mouse at 150 mg/kg. Format: ADME, organism-based. The following applies: in vivo.
Data set [14] is described as follows: Mean retention time (0 to t) in mouse at 150 mg/kg, po. The following applies: in vivo. It is filed as ADME, organism-based. More on the design: dose 150 mg/kg, route oral. The essentials:
as §2

A short description of data set [15]: Half life in mouse at 100 mg/kg, iv. Format: ADME, organism-based. Also noted: dose 100 mg/kg, route intravenous. As to conditions: in vivo. The essentials: as §3
The nature of data set [16]: Tmax in mouse at 150 mg/kg, po. It is filed as ADME, organism-based. More on the design: dose 150 mg/kg, route oral. As to conditions: in vivo. The essentials:
as §2

Data set [17] can be described thus: Total clearance in mouse at 100 mg/kg, iv. As to conditions: in vivo. More on the design: dose 100 mg/kg, route intravenous. Format: ADME, organism-based. In short, it runs like this:
as §3

For the compound `CC1=C2CC[C@@](C)(O)[C@@H]2[C@H]2OC(=O)[C@@H](CN(C)C)[C@@H]2CC1.Cl` [DIMETHYLAMINOMICHELIOLIDE HYDROCHLORIDE], the survival at 100 mg/kg in data set [1] was found to be 33%. Further, in data set [2], the apparent clearance CL/F is 51.3 mL/min/kg. Also, the Drug degradation entry in data set [3] is recorded as “Active”. In addition, the maximum concentration (Cmax) in data set [4] stood at 92.9 µg/mL. In addition, the Drug metabolism entry in data set [5] was “Active”. The viability at 10 µM in [6] was 64.9%. The Activity entry in data set [7] is reported as “Non-toxic”; in [8] it was “Non-toxic”; in [9] it was “Non-toxic”; in data set [12], 0.14%. Moreover, the Survival in data set [10] was determined as 63 days. Also, in [11], half-maximal inhibition (IC50) was put at 21.5 µM. The bioavailability in [13] was 75%. The same compound gave a mean residence time (MRT last) in [14] of 8.85 h. Further, the half-life in data set [15] was 18.9 h. Moreover, the Tmax in data set [16] was found to be 0.19 h. Moreover, the clearance in data set [17] was 37.7 mL/min/kg.

Source of the values: ChEMBL document CHEMBL2202986, “Guaianolide sesquiterpene lactones, a source to discover agents that selectively inhibit acute myelogenous leukemia stem and progenitor cells” (J Med Chem, 2012).
